# Assay results reported in ChEMBL document CHEMBL1153877, “Lowering of 5-nitroimidazole's mutagenicity: towards optimal antiparasitic pharmacophore” (Eur J Med Chem, 2009).
# pIC50: −log10 of the molar value.
# Test system: Salmonella typhimurium
# Assay: Induction of mutagenicity in Salmonella Typhimurium YG1042 assessed as number of revertant per nmol after 48 hrs
# Assay type: toxicity, organism-based
# Details: salmonella enterica subsp. enterica serovar typhimurium
# In short: (§1)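 YG1042, a TA100 derivative, grown overnight in Nutrient Broth No. 2 with ampicillin and kanamycin. Bacteria preincubated 60 min at 37 °C with shaking with compound in DMSO and 0.1 mL PBS (0.15 M, pH 7.4). Top agar containing histidine/biotin added, then plated on Vogel-Bonner agar. Revertants counted after 48 h. Four doses in triplicate plates; solvent control in quadruplicate. Mutagenic power given as revertants per amount of compound.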
row,Structure (SMILES),Activity
1,Cc1nc(CS(=O)(=O)c2ccc(Br)cc2)c([N+](=O)[O-])n1CCO,3.73
2,Cn1cnc(CS(=O)(=O)c2ccc(Br)cc2)c1[N+](=O)[O-],59.22
3,Cc1nc(CS(=O)(=O)c2ccccc2)c([N+](=O)[O-])n1C,21.91
4,Cc1nc(CS(=O)(=O)c2ccc(F)cc2)c([N+](=O)[O-])n1CCO,3.46
5,Cc1nc(CS(=O)(=O)c2ccc(F)cc2)c([N+](=O)[O-])n1C,7.6
6,Cc1nc(CS(=O)(=O)c2ccc(Cl)cc2)c([N+](=O)[O-])n1CCO,5.3
7,Cn1cnc(CS(=O)(=O)c2ccc(F)cc2)c1[N+](=O)[O-],47.09

# Test system: Salmonella typhimurium
# Assay: Induction of mutagenicity in Salmonella Typhimurium TA100 assessed as number of revertant per nmol after 48 hrs relative to metranidazole
# Assay type: toxicity, organism-based
# Details: salmonella enterica subsp. enterica serovar typhimurium
row,Structure (SMILES),Activity
1,Cc1nc(CS(=O)(=O)c2ccc(Br)cc2)c([N+](=O)[O-])n1CCO,0.13
2,Cn1cnc(CS(=O)(=O)c2ccc(Br)cc2)c1[N+](=O)[O-],1.78
3,Cc1nc(CS(=O)(=O)c2ccccc2)c([N+](=O)[O-])n1C,0.99
4,Cc1nc(CS(=O)(=O)c2ccc(F)cc2)c([N+](=O)[O-])n1CCO,0.08
5,Cc1nc(CS(=O)(=O)c2ccc(F)cc2)c([N+](=O)[O-])n1C,0.18
6,Cc1nc(CS(=O)(=O)c2ccc(Cl)cc2)c([N+](=O)[O-])n1CCO,0.27
7,Cn1cnc(CS(=O)(=O)c2ccc(F)cc2)c1[N+](=O)[O-],1.26

# Test system: not listed separately
# Assay: Specificity index, ratio of IC50 for human THP1 cells to IC50 for Trichomonas vaginalis TVR87
# Parameters: species or system THP-1
# Details: not given
# In short: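 Specificity index = IC50 against THP1 cells (72 h, propidium iodide flow cytometry) divided by IC50 against T. vaginalis (48 h, trypan blue).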
row,Structure (SMILES),Ratio IC50
1,Cc1nc(CS(=O)(=O)c2ccc(F)cc2)c([N+](=O)[O-])n1CC(C)O (stereo not given),>293
2,Cc1nc(CS(=O)(=O)c2ccc(Br)cc2)c([N+](=O)[O-])n1CCO,75
3,Cn1cnc(CS(=O)(=O)c2ccc(Br)cc2)c1[N+](=O)[O-],>1761
4,Cc1nc(CS(=O)(=O)c2ccccc2)c([N+](=O)[O-])n1C,>3525
5,Cc1nc(CS(=O)(=O)c2ccc(F)cc2)c([N+](=O)[O-])n1CCO,>416
6,Cc1nc(CS(=O)(=O)c2ccc(F)cc2)c([N+](=O)[O-])n1C,>312
7,Cc1nc(CS(=O)(=O)c2ccc(Cl)cc2)c([N+](=O)[O-])n1CCO,13136
8,Cn1cnc(CS(=O)(=O)c2ccc(F)cc2)c1[N+](=O)[O-],>2500

# Test system: THP-1
# Assay: Cytotoxicity against human THP1 cells after 72 hrs by propidium iodide-based flow cytometry
# Assay type: cell-based
# Details: THP-1, 72 h
# In short: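 THP1 monocytes kept in RPMI with 10% foetal calf serum, 25 mM HEPES, 25 mM NaHCO₃ and 1% L-glutamine/penicillin-streptomycin at 37 °C, 6% CO₂. Cells at 10⁵ cells/mL exposed for 72 h to various concentrations from DMSO stocks. Drug-free and 0.5% DMSO final controls run alongside. Living cells counted by propidium iodide flow cytometry.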
row,Structure (SMILES),pIC50
1,Cc1nc(CS(=O)(=O)c2ccc(F)cc2)c([N+](=O)[O-])n1CC(C)O (stereo not given),< 3.16
2,Cc1nc(CS(=O)(=O)c2ccc(Br)cc2)c([N+](=O)[O-])n1CCO,3.91
3,Cn1cnc(CS(=O)(=O)c2ccc(Br)cc2)c1[N+](=O)[O-],< 3.16
4,Cc1nc(CS(=O)(=O)c2ccccc2)c([N+](=O)[O-])n1C,< 3.07
5,Cc1nc(CS(=O)(=O)c2ccc(F)cc2)c([N+](=O)[O-])n1CCO,< 3.14
6,Cc1nc(CS(=O)(=O)c2ccc(F)cc2)c([N+](=O)[O-])n1C,< 3.10
7,Cc1nc(CS(=O)(=O)c2ccc(Cl)cc2)c([N+](=O)[O-])n1CCO,3.24
8,Cn1cnc(CS(=O)(=O)c2ccc(F)cc2)c1[N+](=O)[O-],< 3.08
9,Cc1ncc([N+](=O)[O-])n1CCO [METRONIDAZOLE],< 2.84

# Test system: Salmonella typhimurium
# Assay: Induction of mutagenicity in Salmonella Typhimurium YG1042 assessed as number of revertant per ug after 48 hrs
# Assay type: toxicity, organism-based
# Details: salmonella enterica subsp. enterica serovar typhimurium
# In short: as §1
row,Structure (SMILES),Activity
1,Cc1nc(CS(=O)(=O)c2ccc(Br)cc2)c([N+](=O)[O-])n1CCO,9.123
2,Cn1cnc(CS(=O)(=O)c2ccc(Br)cc2)c1[N+](=O)[O-],164.42
3,Cc1nc(CS(=O)(=O)c2ccccc2)c([N+](=O)[O-])n1C,74.18
4,Cc1nc(CS(=O)(=O)c2ccc(F)cc2)c([N+](=O)[O-])n1CCO,10.09
5,Cc1nc(CS(=O)(=O)c2ccc(F)cc2)c([N+](=O)[O-])n1C,24.26
6,Cc1nc(CS(=O)(=O)c2ccc(Cl)cc2)c([N+](=O)[O-])n1CCO,14.73
7,Cn1cnc(CS(=O)(=O)c2ccc(F)cc2)c1[N+](=O)[O-],157.34

# Test system: Salmonella typhimurium
# Assay: Induction of mutagenicity in Salmonella Typhimurium YG1042 assessed as number of revertant per nmol after 48 hrs relative to metranidazole
# Assay type: toxicity, organism-based
# Details: salmonella enterica subsp. enterica serovar typhimurium
row,Structure (SMILES),Activity
1,Cc1nc(CS(=O)(=O)c2ccc(Br)cc2)c([N+](=O)[O-])n1CCO,0.04
2,Cn1cnc(CS(=O)(=O)c2ccc(Br)cc2)c1[N+](=O)[O-],0.7
3,Cc1nc(CS(=O)(=O)c2ccccc2)c([N+](=O)[O-])n1C,0.26
4,Cc1nc(CS(=O)(=O)c2ccc(F)cc2)c([N+](=O)[O-])n1CCO,0.04
5,Cc1nc(CS(=O)(=O)c2ccc(F)cc2)c([N+](=O)[O-])n1C,0.09
6,Cc1nc(CS(=O)(=O)c2ccc(Cl)cc2)c([N+](=O)[O-])n1CCO,0.06
7,Cn1cnc(CS(=O)(=O)c2ccc(F)cc2)c1[N+](=O)[O-],0.56

# Test system: Salmonella typhimurium
# Assay: Induction of mutagenicity in Salmonella Typhimurium TA100 assessed as number of revertant per nmol after 48 hrs
# Assay type: toxicity, organism-based
# Details: salmonella enterica subsp. enterica serovar typhimurium
# In short: (§2)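 TA100 grown overnight in Nutrient Broth No. 2 with ampicillin. Bacteria preincubated 60 min at 37 °C with shaking with compound in DMSO and 0.1 mL PBS (0.15 M, pH 7.4). Top agar containing histidine/biotin added, then plated on Vogel-Bonner agar. Revertants counted after 48 h. Four consecutive doses in triplicate plates; solvent control in quadruplicate. Mutagenic power given as revertants per amount of compound.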
row,Structure (SMILES),Activity
1,Cc1nc(CS(=O)(=O)c2ccc(Br)cc2)c([N+](=O)[O-])n1CCO,1.1
2,Cn1cnc(CS(=O)(=O)c2ccc(Br)cc2)c1[N+](=O)[O-],14.92
3,Cc1nc(CS(=O)(=O)c2ccccc2)c([N+](=O)[O-])n1C,8.24
4,Cc1nc(CS(=O)(=O)c2ccc(F)cc2)c([N+](=O)[O-])n1CCO,0.66
5,Cc1nc(CS(=O)(=O)c2ccc(F)cc2)c([N+](=O)[O-])n1C,1.48
6,Cc1nc(CS(=O)(=O)c2ccc(Cl)cc2)c([N+](=O)[O-])n1CCO,2.24
7,Cn1cnc(CS(=O)(=O)c2ccc(F)cc2)c1[N+](=O)[O-],10.53

# Test system: Salmonella typhimurium
# Assay: Ratio of number of revertant per nmol of drug for Salmonella Typhimurium YG1042 to number of revertant per nmol of drug for Salmonella Typhimurium TA100
# Assay type: toxicity, organism-based
# Details: salmonella enterica subsp. enterica serovar typhimurium
row,Structure (SMILES),Ratio
1,Cc1nc(CS(=O)(=O)c2ccc(Br)cc2)c([N+](=O)[O-])n1CCO,3.4
2,Cn1cnc(CS(=O)(=O)c2ccc(Br)cc2)c1[N+](=O)[O-],4
3,Cc1nc(CS(=O)(=O)c2ccccc2)c([N+](=O)[O-])n1C,2.7
4,Cc1nc(CS(=O)(=O)c2ccc(F)cc2)c([N+](=O)[O-])n1CCO,5.3
5,Cc1nc(CS(=O)(=O)c2ccc(F)cc2)c([N+](=O)[O-])n1C,5.1
6,Cc1nc(CS(=O)(=O)c2ccc(Cl)cc2)c([N+](=O)[O-])n1CCO,2.4
7,Cn1cnc(CS(=O)(=O)c2ccc(F)cc2)c1[N+](=O)[O-],4.5

# Test system: Salmonella typhimurium
# Assay: Induction of mutagenicity in Salmonella Typhimurium TA100 assessed as number of revertant per ug after 48 hrs
# Assay type: toxicity, organism-based
# Details: salmonella enterica subsp. enterica serovar typhimurium
# In short: as §2
row,Structure (SMILES),Activity
1,Cc1nc(CS(=O)(=O)c2ccc(Br)cc2)c([N+](=O)[O-])n1CCO,2.73
2,Cn1cnc(CS(=O)(=O)c2ccc(Br)cc2)c1[N+](=O)[O-],41.41
3,Cc1nc(CS(=O)(=O)c2ccccc2)c([N+](=O)[O-])n1C,27.91
4,Cc1nc(CS(=O)(=O)c2ccc(F)cc2)c([N+](=O)[O-])n1CCO,1.91
5,Cc1nc(CS(=O)(=O)c2ccc(F)cc2)c([N+](=O)[O-])n1C,4.72
6,Cc1nc(CS(=O)(=O)c2ccc(Cl)cc2)c([N+](=O)[O-])n1CCO,6.22
7,Cn1cnc(CS(=O)(=O)c2ccc(F)cc2)c1[N+](=O)[O-],35.17

# Test system: Trichomonas vaginalis
# Assay: Antitrichomonas activity against Trichomonas vaginalis TVR87 after 48 hrs by trypan blue staining
# Assay type: functional, organism-based
# Details: TVR87, 48 h
# In short: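 T. vaginalis TVR87 trophozoites grown in TM 161 medium with 10% heat-inactivated horse serum, used one day after subculture in log phase. Assay at 5 × 10³ trophozoites/mL, triplicate cultures, incubated anaerobically at 37 °C for 48 h with a range of compound concentrations from DMSO stocks. DMSO 0.1% final served as negative control. Viable cells counted by trypan blue.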
row,Structure (SMILES),pIC50
1,Cc1nc(CS(=O)(=O)c2ccc(F)cc2)c([N+](=O)[O-])n1CC(C)O (stereo not given),5.62
2,Cc1nc(CS(=O)(=O)c2ccc(Br)cc2)c([N+](=O)[O-])n1CCO,5.79
3,Cn1cnc(CS(=O)(=O)c2ccc(Br)cc2)c1[N+](=O)[O-],6.40
4,Cc1nc(CS(=O)(=O)c2ccccc2)c([N+](=O)[O-])n1C,6.62
5,Cc1nc(CS(=O)(=O)c2ccc(F)cc2)c([N+](=O)[O-])n1CCO,5.76
6,Cc1nc(CS(=O)(=O)c2ccc(F)cc2)c([N+](=O)[O-])n1C,5.59
7,Cc1nc(CS(=O)(=O)c2ccc(Cl)cc2)c([N+](=O)[O-])n1CCO,7.36
8,Cn1cnc(CS(=O)(=O)c2ccc(F)cc2)c1[N+](=O)[O-],6.48
9,Cc1ncc([N+](=O)[O-])n1CCO [METRONIDAZOLE],5.56
